Activity calls are given as the source filed them. The calls are words filed in the database; no cut-off is given here.
Tested on: MDA-MB-435
Experiment: Cytotoxicity against human MDA-MB-435 cells
Assay type: functional, cell-based
Summary of the method: (§1)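 MDA-MB-435 cells seeded at 5×10³ per well and allowed 4 h at 37 °C under 5% CO₂. They were then exposed to the agent alone or combined with camptothecin, with DMSO as vehicle control, for 48 h. MTS was developed 4 h and read at 490 nm with medium-only background subtracted. Percent was calculated relative to DMSO-treated cells.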

SMILES	EC50
O=c1[nH]c2ccc(Cl)cc2c(N[C@@H]2CN3CCC2CC3)c1-c1nc2ccccc2[nH]1	80 nM

Target: T1, Serine/threonine-protein kinase Chk1 (Homo sapiens, UniProt O14757)
T1 sequence (O14757 whole entry): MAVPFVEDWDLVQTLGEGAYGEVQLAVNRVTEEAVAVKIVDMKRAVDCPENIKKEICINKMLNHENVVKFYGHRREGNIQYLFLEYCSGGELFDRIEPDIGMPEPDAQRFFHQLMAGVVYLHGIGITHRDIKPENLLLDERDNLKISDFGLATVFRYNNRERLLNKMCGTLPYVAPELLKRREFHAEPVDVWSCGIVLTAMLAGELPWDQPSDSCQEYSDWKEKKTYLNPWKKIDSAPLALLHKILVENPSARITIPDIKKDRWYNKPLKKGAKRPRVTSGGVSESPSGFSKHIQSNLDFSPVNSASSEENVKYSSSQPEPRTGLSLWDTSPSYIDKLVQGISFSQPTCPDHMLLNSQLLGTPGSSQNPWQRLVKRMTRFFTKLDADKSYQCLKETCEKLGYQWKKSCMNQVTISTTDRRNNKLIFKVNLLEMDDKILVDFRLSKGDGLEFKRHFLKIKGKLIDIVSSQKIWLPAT
Experiment: Inhibition of CHK1

SMILES	IC50
Cc1ccc2nc(O)c(-c3nc4ccccc4[nH]3)c(N[C@@H]3CN4CCC3CC4)c2c1	0.35 nM
O=c1[nH]c2ccccc2c(N[C@H]2CN3CCC2CC3)c1-c1nc2ccccc2[nH]1	482 nM
Oc1nc2ccc(Cl)cc2c(NC2CCCNC2)c1-c1nc2ccccc2[nH]1 (stereo unspecified)	1.04 nM
Cc1cccc2c(N[C@@H]3CN4CCC3CC4)c(-c3nc4ccccc4[nH]3)c(O)nc12	138 nM
O=c1[nH]c2ccc(Cl)c(Cl)c2c(N[C@@H]2CN3CCC2CC3)c1-c1nc2ccccc2[nH]1	21.7 nM
O=c1[nH]c2ccc(Cl)cc2c(NC2CCNCC2)c1-c1nc2ccccc2[nH]1	3.3 nM
Cc1ccc2[nH]c(=O)c(-c3nc4ccccc4[nH]3)c(NC3CCCNC3)c2c1 (stereo unspecified)	1.4 nM
Nc1c(-c2nc3ccccc3[nH]2)c(=O)[nH]c2ccccc12	731 nM
Cc1ccc2nc(O)c(-c3nc4ccccc4[nH]3)c(NC3CCNCC3)c2c1	3.3 nM
O=c1[nH]c2ccc(Cl)cc2c(N[C@@H]2CCNC2)c1-c1nc2ccccc2[nH]1	7.2 nM
O=c1[nH]c2ccccc2c(N[C@@H]2CN3CCC2CC3)c1-c1nc2ccccc2[nH]1	7.6 nM
O=c1[nH]c2ccccc2c(O)c1-c1nc2ccccc2[nH]1	2950 nM
CCN(CC)c1c(-c2nc3ccccc3[nH]2)c(=O)[nH]c2ccccc12	> 30000 nM
Oc1nc2ccc(Cl)cc2c(N[C@H]2CCNC2)c1-c1nc2ccccc2[nH]1	0.5 nM

Tested on: MDA-MB-435
Experiment: Cytotoxicity against human MDA-MB-435 cells in presence of camptothecin
Assay type: functional, cell-based
Summary of the method: as §1

SMILES	Activity
O=c1[nH]c2ccc(Cl)cc2c(N[C@@H]2CN3CCC2CC3)c1-c1nc2ccccc2[nH]1	Active
